These results are taken from ChEMBL document CHEMBL1153905, “Functionalized 3-benzylidene-indolin-2-ones: inducers of NAD(P)H-quinone oxidoreductase 1 (NQO1) with antiproliferative activity” (Bioorg Med Chem, 2009).

Data set [1] addresses T1, CYP1A1 (Mus musculus, UniProt P00184).
T1 sequence (P00184 whole entry): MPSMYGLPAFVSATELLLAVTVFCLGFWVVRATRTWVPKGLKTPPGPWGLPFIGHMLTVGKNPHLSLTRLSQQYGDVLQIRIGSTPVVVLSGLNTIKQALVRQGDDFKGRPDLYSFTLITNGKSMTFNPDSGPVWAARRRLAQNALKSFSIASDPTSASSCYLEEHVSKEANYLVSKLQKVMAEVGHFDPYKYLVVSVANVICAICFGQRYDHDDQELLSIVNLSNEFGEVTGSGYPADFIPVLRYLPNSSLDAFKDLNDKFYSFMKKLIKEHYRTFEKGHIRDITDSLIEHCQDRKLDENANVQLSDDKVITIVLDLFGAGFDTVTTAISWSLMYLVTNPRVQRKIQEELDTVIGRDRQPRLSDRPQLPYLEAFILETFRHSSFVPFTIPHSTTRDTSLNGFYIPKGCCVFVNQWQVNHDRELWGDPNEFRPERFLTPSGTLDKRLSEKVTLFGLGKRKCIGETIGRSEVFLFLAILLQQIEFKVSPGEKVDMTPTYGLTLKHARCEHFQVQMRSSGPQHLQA
Put plainly: Induction of CYP1A1 activity in mouse Hepa-1c1c7 cells assessed as induction ratio at 7.5 uM after 48 hrs by EROD assay relative to control. Type of data set: ADME, cell-based. The method in brief: (§1)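 Hepa1c1c7 cells were seeded at 10,000 per well and grown 24 h. They were then exposed 48 h to compound (final DMSO 0.5% v/v) at about 4 × the NQO1 CD. After a PBS wash, cells got 5 µM 7-ethoxyresorufin plus 2 mM salicylamide in medium, 37 °C, 40 min. Resorufin was read at ex 530/em 590 nm, corrected for compound fluorescence. Ratio = (F treated − blank)/(F DMSO control − blank); mean ± SD, n = 3.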

Data set [2] in a line: Cytotoxicity against mouse Hepa-1c1c7 cells after 48 hrs by MTT assay. The format is cell-based. Conditions: hepa-1c1c7, 48 h. The method in brief:
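Murine hepatoma cells in α-MEM with 10% heat- and charcoal-treated fetal calf serum, passages 6–17; MTT read-out as for the cancer lines but with 48 h compound exposure. Highest concentration tested 25 µM. IC50 from survival-versus-concentration curve; mean and SD, n = 3.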

The target in data set [3] is NAD(P)H dehydrogenase [quinone] 1 (Mus musculus) (UniProt Q64669). Put plainly: Induction of NQO1 activity in mouse Hepa-1c1c7 cells assessed as induction ratio at 7.5 uM after 48 hrs by MTT assay relative to control. Type of data set: cell-based. The method in brief: (§2)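 Hepa1c1c7 cells, 10,000 per well, 24 h, were then treated 48 h (DMSO ≤0.5%). Digitonin/EDTA lysates were assayed for menadione-dependent MTT-formazan formation using a G6P/G6PDH NADPH-generating mix with FAD at pH 7.4. The reaction ran 5 min, was stopped with dicoumarol, and read at A590. Degree of induction = (A test − blank)/(A control − blank). Ratios were read off the induction–concentration plot at the EROD test concentration.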
Chain of NAD(P)H dehydrogenase [quinone] 1 (Mus musculus) (Q64669 whole entry): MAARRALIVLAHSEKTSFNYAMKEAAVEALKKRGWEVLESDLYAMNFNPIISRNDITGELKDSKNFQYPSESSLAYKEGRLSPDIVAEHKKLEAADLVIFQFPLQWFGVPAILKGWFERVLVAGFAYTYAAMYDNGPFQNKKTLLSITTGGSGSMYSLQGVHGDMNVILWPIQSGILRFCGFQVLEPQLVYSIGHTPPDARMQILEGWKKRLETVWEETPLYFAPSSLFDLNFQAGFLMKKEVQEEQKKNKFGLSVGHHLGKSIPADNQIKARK

The target of data set [4] is T1, CYP1A1. Briefly: Induction of CYP1A1 activity in mouse Hepa-1c1c7 cells assessed as induction ratio at 2.5 uM after 48 hrs by EROD assay relative to control. Type of data set: ADME, cell-based. In a few lines: as §1
Data set [5] has as its target NAD(P)H dehydrogenase [quinone] 1 (Mus musculus) (UniProt Q64669). Put plainly: Induction of NQO1 activity in mouse Hepa-1c1c7 cells assessed as induction ratio at 2.5 uM after 48 hrs by MTT assay relative to control. Type of data set: cell-based. In a few lines:
as §2
Background: Tetrazolium assays rely on reduction of a dye to a coloured formazan, in cell work by metabolically active cells.

For data set [6], the system named is HCT-116. Briefly: Antiproliferative activity against human HCT116 cells after 72 hrs by MTT assay. Type of data set: functional, cell-based. Conditions: HCT-116, 72 h. The method in brief:
(§3)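 Cells seeded at 10,000 (MCF7), 4000 (HCT116) or 5000 (CCL186) per well and grown 24 h; MCF7 and CCL186 in EMEM with pyruvate, glutamine, 10% FBS; HCT116 in McCoy's 5A with 10% FBS. Compounds from DMSO stocks (≤1% DMSO final), 72 h exposure; MTT 0.5 mg/ml for 3 h, formazan in DMSO read at 590 nm. IC50 from sigmoidal survival curve, three separate occasions.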

For data set [7], the system named is MCF7. Put plainly: Antiproliferative activity against human MCF7 cells after 72 hrs by MTT assay. Type of data set: functional, cell-based. Conditions: MCF7, 72 h. The method in brief:
as §3

A short description of data set [8]: Antiproliferative activity against human CCL186 cells after 72 hrs by MTT assay. Type of data set: cell-based. Conditions: CCL186, 72 h. The method in brief:
as §3

The subject of data set [9] is MCF7. Briefly: Selectivity ratio of IC50 for human CCL186 cells to IC50 for human MCF7 cells. In a few lines:
(§4)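 MTT assay. MCF7 and CCL186 cells were grown in EMEM/10% FBS, HCT116 in McCoy's 5A/10% FBS. Seeding was 10,000 (MCF7), 4000 (HCT116) and 5000 (CCL186) cells per well, 24 h. Compound exposure was 72 h, DMSO ≤1% final. MTT 0.5 mg/ml for 3 h, formazan dissolved in DMSO, A590. IC50 came from sigmoidal survival curves, with 3 separate occasions per concentration. Ratio = IC50 CCL186 / IC50 of the cancer line.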

Data set [10] can be described thus: Selectivity ratio of IC50 for human CCL186 cells to IC50 for human HCT116 cells. As to conditions: CCL186 cells and HCT116 cells, read-out: Ratio IC50. Type of data set: ADME, cell-based, HCT-116. The method in brief: as §4
Data set [11] has as its system HCT-116. Briefly: Cell cycle arrest in human HCT116 cells released from G1 block assessed as accumulation at sub G1 phase at 15 uM after 24 hrs by flow cytometry. Type of data set: functional.
Data set [12] concerns HCT-116. Briefly: Cell cycle arrest in human HCT116 cells released from G2 block assessed as accumulation at sub G1 phase at 15 uM after 24 hrs by flow cytometry. Type of data set: functional. In general terms: In flow cytometry, cells or beads pass a laser one at a time.
The subject of data set [13] is HCT-116. Put plainly: Cell cycle arrest in human HCT116 cells released from G1 block assessed as accumulation at G1 phase at 15 uM after 24 hrs by flow cytometry. Type of data set: functional.
Data set [14] relates to HCT-116. Briefly: Cell cycle arrest in human HCT116 cells released from G2 block assessed as accumulation at G1 phase at 15 uM after 24 hrs by flow cytometry. The format is functional.
For data set [15], the system named is HCT-116. Put plainly: Cell cycle arrest in human HCT116 cells released from G1 block assessed as accumulation at S phase at 15 uM after 24 hrs by flow cytometry. Type of data set: functional.
The test system of data set [16] is HCT-116. Briefly: Cell cycle arrest in human HCT116 cells released from G2 block assessed as accumulation at S phase at 15 uM after 24 hrs by flow cytometry. Type of data set: functional.
Data set [17] relates to HCT-116. Put plainly: Cell cycle arrest in human HCT116 cells released from G1 block assessed as accumulation at G2/M phase at 15 uM after 24 hrs by flow cytometry. Type of data set: functional.
For data set [18], the system named is HCT-116. Briefly: Cell cycle arrest in human HCT116 cells released from G2 block assessed as accumulation at G2/M phase at 15 uM after 24 hrs by flow cytometry. The format is functional.
Data set [19] deals with T1, CYP1A1. Put plainly: Induction of CYP1A1 activity in mouse Hepa-1c1c7 cells assessed as induction ratio at 5 nM after 48 hrs by EROD assay relative to control. Type of data set: ADME, cell-based. In a few lines: as §1
Data set [20] has as its target NAD(P)H dehydrogenase [quinone] 1 (Mus musculus) (UniProt Q64669). Briefly: Induction of NQO1 activity in mouse Hepa-1c1c7 cells assessed as induction ratio at 5 nM after 48 hrs by MTT assay relative to control. The format is cell-based. In a few lines:
as §2

Data set [21] is described as follows: Ratio of induction of NQO1 activity to induction of CYP1 activity in mouse Hepa-1c1c7 cells at 5 nM after 48 hrs.
Data set [22] deals with T1, CYP1A1. Briefly: Induction of CYP1A1 activity in mouse Hepa-1c1c7 cells assessed as induction ratio at 0.5 uM after 48 hrs by EROD assay relative to control. Type of data set: ADME, cell-based. The method in brief: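 About 10,000 Hepa1c1c7 cells/well cultured 24 h, then compound (0.5% DMSO final) for 48 h, at roughly 4 × the concentration doubling NQO1 activity. After PBS wash, cells given 5 µM 7-ethoxyresorufin plus 2 mM salicylamide, 37 °C, 40 min; resorufin fluorescence ex 530/em 590 nm, corrected for compound fluorescence. Ratio = (treated − blank)/(DMSO control − blank); mean ± SD, n = 3.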

Data set [23] addresses NAD(P)H dehydrogenase [quinone] 1 (Mus musculus) (UniProt Q64669). Briefly: Induction of NQO1 activity in mouse Hepa-1c1c7 cells assessed as induction ratio at 0.5 uM after 48 hrs by MTT assay relative to control. Type of data set: cell-based. In a few lines: as §2

Where only a bound is given, the exact number is not on record here.

Consider `Cc1ccc(/C=C2/C(=O)Nc3ccccc32)cc1`, for which the fold induction at 48 h, 7.5 µM in data set [1] worked out at 1.07. The molecule further gave an IC50 in data set [2] above 25 µM. Besides, in data set [3], the Ratio stood at 3.05.
On to `COc1cccc(/C=C2/C(=O)Nc3ccc(Cl)cc32)c1`, for which, in data set [4], the fold induction at 48 h, 2.5 µM was found to be 1.32. In addition, in data set [2], inhibition was half-maximal at 17.5 µM (IC50). Further, the Ratio in data set [5] worked out at 4.34.
For `O=C1Nc2ccccc2/C1=C\c1ccc2ccccc2c1`, in that order: 1.06, above 25 µM and 4.61.
In the case of `O=C1Nc2ccccc2/C1=C\c1cccc(Oc2ccccc2)c1`, the fold induction at 48 h, 7.5 µM in data set [1] amounted to 1.08. Also, the IC50 in data set [6] was 3.7 µM; in data set [7], 8.2 µM; in [8] it was 12.7 µM; in data set [2], 10.8 µM. Moreover, the “Ratio IC50” value in data set [9] is listed as 3.4. Further, the selectivity ratio in [10] is 1.5. For the same molecule, the Activity amounted to 3.62% in data set [11]; 2.16% in [12]; 55.93% in data set [13]; 63.51% in data set [14]; 21.83% in [15]; 13.1% in data set [16]. Also, the Activity in [17] was determined as 18.98%; in data set [18], 21.09%. In addition, the Ratio in data set [3] was determined as 3.34.
`O=C1Nc2ccccc2/C1=C1\C(=O)Nc2cc(F)ccc21` came in with an IC50 in [2] above 25 µM. In addition, the fold induction at 48 h, 0.005 µM in data set [19] turned out to be 2.75. The Ratio in data set [20] is 2.56; in data set [21], 0.93.
The corresponding values for `O=C1Nc2ccccc2/C1=C1\C(=O)Nc2ccc(Cl)cc21` are 20.5 µM, 2.31, 2.42 and 1.05.
`COc1cc(/C=C2/C(=O)Nc3ccccc32)cc(OC)c1OC`: the Activity in data set [11] is recorded as 3.78%; in data set [12], 4.13%; in [13] it was 56.85%; in [14], 42.06%; in [15], 21.42%; in data set [16], 16.84%. Moreover, the Activity in data set [17] amounted to 18.54%; in data set [18], 36.45%. In addition, the IC50 in data set [2] is above 25 µM.
With `COc1ccc(/C=C2/C(=O)Nc3cc(F)ccc32)cc1O`, in data set [22], the fold induction at 48 h, 0.5 µM came out at 2.05. The molecule further registered an IC50 in [2] of 15.6 µM. For the same molecule, in data set [23], the Ratio came out at 4.1.
`O=C1Nc2ccccc2/C1=C\c1ccc(F)cc1Cl`: the fold induction at 48 h, 2.5 µM in data set [4] was determined as 1.2. In data set [2], the IC50 was above 25 µM. Also, in data set [5], the Ratio is 3.52.
With `O=C1Nc2ccccc2/C1=C\c1cccc(Cl)c1`, the fold induction at 48 h, 0.5 µM in [22] came out at 1.21. This molecule also yielded an IC50 in data set [2] of 5.9 µM. The Ratio in data set [23] is 4.47.

Broadly, the fold induction is the ratio of treated to control signal. A word on the IC50: it is the point on the concentration scale where inhibition reaches its midpoint. A lower IC50 goes with greater potency in that assay.
